# Assays:
# CHO-Galpha16 [1] = assay: Intrinsic activity at rat MT1 receptor expressed in CHO-Galpha16 cells assessed as Ca2+ mobilization after 20 mins by FLIPR assay relative to ramelteon; type: cell-based
# Outline: (§1)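 CHO-Galpha16 cells expressing rat MT1 or MT2, plated 24 h ahead, loaded with Fluo4-AM (1.5 final) plus pluronic acid in HBSS/20 mM HEPES/0.1% BSA pH 7.4 with 2.5 mM probenecid, 1 h at 37 °C, then washed. Ca2+ read by FLIPR. Agonist mode: 15 s baseline, compound added, 3 min read. Antagonist mode: compound preincubated 20 min at room temperature, then melatonin at EC80, 3 min read.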
# [2] = Binding affinity to rat MT1 receptor expressed in CHO-Galpha16 cells assessed as Ca2+ mobilization after 20 mins by FLIPR assay; type: cell-based; outline: as §1
# [3] = Binding affinity to rat MT2 receptor expressed in CHO-Galpha16 cells assessed as Ca2+ mobilization after 20 mins by FLIPR assay; type: cell-based; outline: as §1
# [4] = Displacement of [3H]melatonin from rat MT2 receptor expressed in CHO-Galpha16 cells; type: cell-based
# Outline: (§2)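 Rat MT1 or MT2 membranes from CHO-Galpha16 cells incubated with [3H]-melatonin (0.5 nM final, 80 Ci/mmol) in 50 mM Tris/HCl pH 7.4, 5 mM MgCl2. Nonspecific binding defined with excess melatonin. Stopped by rapid GF/B filtration with five ice-cold washes. Ki from IC50 via Cheng–Prusoff.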
# [5] = Displacement of [3H]melatonin from rat MT1 receptor expressed in CHO-Galpha16 cells; type: cell-based; outline: as §2
# Rattus norvegicus [6] = organism: Rattus norvegicus; assay: Intrinsic activity at rat MT2 receptor expressed in CHO-Galpha16 cells assessed as Ca2+ mobilization after 20 mins by FLIPR assay relative to agomelatine; type: cell-based; outline: as §1
# Liver microsomes [7] = assay: Intrinsic clearance in rat liver microsome at 1 uM by LC/MS analysis; type: ADME
# Outline: (§3)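 Compound at 1 µM incubated with liver microsomes (0.5 mg/mL protein) and an NADPH-regenerating system, sampled at 0, 5, 15, 30 and 60 min. Quenched, centrifuged supernatants analysed by LC/MS for remaining parent to estimate T1/2.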
# Liver microsomes [8] = assay: Intrinsic clearance in human liver microsome at 1 uM by LC/MS analysis; type: ADME; outline: as §3
# CHO-Galpha16 [9] = assay: Inhibition of rat MT1 receptor expressed in CHO-Galpha16 cells relative to control; type: cell-based; set-up: concentration or dose not given beside the values; details: dose or concentration not given here; outline: as §1
# CHO-Galpha16 [10] = assay: Inhibition of rat MT2 receptor expressed in CHO-Galpha16 cells relative to control; type: cell-based; details: dose or concentration not given here; outline: as §1
# [11] = Drug level in rat plasma at 10 mg/kg, ip after 1 hr; type: ADME, organism-based; set-up: dose 10 mg/kg, route intraperitoneal; details: read-out: Drug uptake
# Outline: (§4)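 Rats dosed 10 mg/kg IP, with brain and plasma concentrations taken at 1 h. Vehicle varied: 20% HP-bCD, 15% Solutol, or 10% DMSO with 2.5% PEG400 in 15% Solutol. B/P is the brain-to-plasma concentration ratio.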
# [12] = Ratio of drug level in rat brain to plasma at 10 mg/kg, ip after 1 hr; type: ADME, organism-based; set-up: dose 10 mg/kg, route intraperitoneal; outline: as §4
# [13] = Drug level in rat brain at 10 mg/kg, ip after 1 hr; type: ADME, organism-based; set-up: dose 10 mg/kg, route intraperitoneal; details: read-out: Drug uptake; outline: as §4
# [14] = (§5) Ratio of Ki for rat MT1 to Ki for rat MT2; outline: as §2
# [15] = Agonist activity at human MT1 receptor; type: functional
# [16] = Agonist activity at human MT2 receptor; type: functional
# Rattus norvegicus [17] = organism: Rattus norvegicus; assay: as §5; outline: as §2
SMILES,EC50 [2] [nM],EC50 [3] [nM],Intrinsic activity (CHO-Galpha16 [1]) [%],Ki [4] [nM],Ki [5] [nM],Intrinsic activity (Rattus norvegicus [6]) [%],also measured
Cc1cccc(C2CCN(C(=O)C3CC3)CC2)c1,> 10000,> 10000,0.4,–,–,15,–
COc1cccc(C2CCN(C(=O)c3ccccc3)CC2)c1,> 10000,4400,12,110,650,60,–
COc1ccc(C2CCN(C(C)=O)CC2)cc1,1700,3400,34,360,4700,140,–
CCOc1cccc(C2CCN(C(=O)C3CC3)CC2)c1,–,–,–,4100,5700,–,–
COc1cccc(C2CCN(C(=O)C3CC3(C)C)CC2)c1 (stereo unspecified),640,147,33,–,–,30,–
COc1ccccc1C1CCN(C(=O)C2CC2)CC1,> 10000,> 10000,2,–,–,3,–
COc1cccc(C2CCN(C(=O)C(C)C)CC2)c1,98,19,87,31,160,76,–
O=C(C1CC1)N1CCC(c2cccc(O)c2)CC1,> 10000,3600,96,–,–,23,–
COc1ccc2cccc(CCNC(C)=O)c2c1 [AGOMELATINE],2.1,1.4,94,0.14,1.2,100,concentration at 1 h [11]: 0.7 µM; Kp at 1 h [12]: 1.5; clearance (Liver microsomes [7]): 144 µL/min/mg; clearance (Liver microsomes [8]): 361 µL/min/mg; concentration at 1 h [13]: 1.03 µM
COc1ccc2[nH]cc(CCNC(C)=O)c2c1 [MELATONIN],0.56,1.1,97,0.58,0.99,97,–
COc1cccc(-c2cccc(NC(=O)C3CC3)n2)c1,> 10000,1200,15,83,1500,57,IC50 [5]: 3800 nM; inhibition (CHO-Galpha16 [9]): 41%
CCCC(=O)N[C@H]1CCN(c2cccc(OC)c2)C1,–,–,–,–,–,–,Ki [15]: 3.7 nM; Ki [16]: 2.6 nM
CCC(=O)NCC[C@@H]1CCc2ccc3c(c21)CCO3 [RAMELTEON],3.1,0.89,100,0.03,2,95,concentration at 1 h [11]: 0.58 µM; Kp at 1 h [12]: 0.7; clearance (Liver microsomes [7]): 60 µL/min/mg; clearance (Liver microsomes [8]): 47 µL/min/mg; concentration at 1 h [13]: 0.39 µM
CCC(CC)C(=O)N1CCC(c2cccc(OC)c2)CC1,2300,790,32,–,–,35,–
CC(C)Oc1cccc(C2CCN(C(=O)C3CC3)CC2)c1,> 10000,> 10000,9,–,–,10,–
COc1ccc(C2CCN(C(=O)C3CC3)CC2)cc1,> 10000,5000,58,870,1100,94,–

# The next lines start with results.
EC50 [2] [nM],EC50 [3] [nM],SMILES,Intrinsic activity (CHO-Galpha16 [1]) [%],Ki [4] [nM],Ki [5] [nM],Intrinsic activity (Rattus norvegicus [6]) [%],also measured
380,200,COc1cccc(C2CCN(C(=O)C3CCC3)CC2)c1,52,67,140,62,–
390,4.2,O=C(N[C@H]1CCCN(c2cccc(OC(F)F)c2)C1)C1CC1,21,44,410,57,clearance (Liver microsomes [7]): 485 µL/min/mg; clearance (Liver microsomes [8]): 48 µL/min/mg; IC50 [5]: 870 nM; inhibition (CHO-Galpha16 [9]): 96%
0.74,2.3,COc1cc(N2CCC[C@H](NC(=O)C3CC3)C2)ccc1Cl,73,2.1,1.2,65,clearance (Liver microsomes [7]): 199 µL/min/mg; clearance (Liver microsomes [8]): 45 µL/min/mg
> 10000,> 10000,O=C(N[C@H]1CCCN(c2cccc(OCCO)c2)C1)C1CC1,3,150,610,12,inhibition (CHO-Galpha16 [10]): 94%; IC50 [4]: 31 nM; IC50 [5]: 930 nM; inhibition (CHO-Galpha16 [9]): 91%
7500,2800,COc1cccc(C2CCN(C(=O)C3CCCCC3)CC2)c1,42,–,–,36,–
1700,1800,COc1cccc(C2CCN(C(=O)CC(C)C)CC2)c1,39,–,–,35,–
170,50,COc1cccc(N2CC(NC(=O)C3CC3)Cc3ccccc32)c1 (racemic),84,6.7,75,35,–
18,2.5,COc1cccc(N2CCCC2CNC(=O)C2CC2)c1 (racemic),89,3.3,21,98,–
9.7,2.9,COc1cccc(N2CCCC(NC(=O)C3CC3)C2)c1 (racemic),85,2.7,15,99,IC50 [4]: > 10000 nM; Ki ratio (MT1/MT2) [14]: 5.6; IC50 [5]: > 10000 nM
> 10000,> 10000,COc1cc(N2CCC[C@@H](NC(=O)C3CC3)C2)ccc1Cl,19,31,130,23,inhibition (CHO-Galpha16 [10]): 98%; IC50 [4]: 24 nM; Ratio Ki (Rattus norvegicus [17]): 4; IC50 [5]: 440 nM; inhibition (CHO-Galpha16 [9]): 94%
> 10000,12,O=C(N[C@H]1CCCN(c2cccc(OC(F)(F)F)c2)C1)C1CC1,1,66,190,53,IC50 [5]: 2100 nM; inhibition (CHO-Galpha16 [9]): 95%
3500,93,COc1cccc(N2CCC[C@@H](NC(=O)C3CC3)C2)c1,30,95,1000,23,inhibition (CHO-Galpha16 [10]): 97%; IC50 [4]: 10 nM
3.9,6.2,COc1cccc(N2CCC[C@H](NC(=O)C3CC3)C2)c1,77,2.7,9.9,74,concentration at 1 h [11]: 0.73 µM; Kp at 1 h [12]: 0.2; clearance (Liver microsomes [7]): 616 µL/min/mg; clearance (Liver microsomes [8]): 28 µL/min/mg; concentration at 1 h [13]: 0.18 µM
> 10000,> 10000,COc1cccc(C2CCN(C(C)=O)CC2)c1,6,–,–,19,–
610,140,COc1cccc(C2CCN(C(=O)[C@H]3C[C@@H]3C)CC2)c1,19,35,150,65,–
1300,42,CCC(=O)N1CCC(c2cccc(OC)c2)CC1,31,150,810,66,–
65,9.5,COc1cccc(C2CCN(C(=O)C3CC3)CC2)c1,41,10,40,74,concentration at 1 h [11]: 0.39 µM; Kp at 1 h [12]: 1.4; clearance (Liver microsomes [7]): 91 µL/min/mg; clearance (Liver microsomes [8]): 29 µL/min/mg; Ratio Ki (Rattus norvegicus [17]): 4; concentration at 1 h [13]: 0.54 µM
210,110,COc1cccc(C2CCN(C(=O)C3CCCC3)CC2)c1,67,–,–,74,–
